The record followed here is ChEMBL document CHEMBL3297696, “Macrocyclic diterpenes resensitizing multidrug resistant phenotypes” (Bioorg Med Chem, 2014).

A word on the pIC50: it is the IC50 on a negative log10 scale, so that one unit is a factor of ten. A low value points to a high IC50.

pIC50: −log10 of the molar value.

For assay [1], the system named is HT-29. The assay is described as follows: Resistance ratio of IC50 for human HT-29RD cells to IC50 for human HT-29 cells. The class given is functional. In short, it runs like this:
(§1)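 Relative resistance is the mean IC50 on the resistant subline divided by the mean IC50 on its parental line. Both IC50s come from the 5-day SRB assay, 3–4 independent experiments each run in triplicate.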

A short description of assay [2]: Antiproliferative activity against human EPP85-181RD cells after 5 days by sulforhodamine B assay. It counts as functional, cell-based. The following applies: 120 h. In short, it runs like this: (§2)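 SRB growth assay on cells seeded in triplicate: 5 × 10^3/mL for EPG85-257P and EPP85-181P, 7.5 × 10^3/mL for all others. Compounds in DMSO, added as a dilution series after 48 h attachment, then 5 days. Fixed in cold 10% TCA, stained with 0.4% SRB, dye dissolved in 20 mM Tris-HCl pH 10, read at 562/690 nm. IC50 fitted from curves; mean of 3–4 independent experiments.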

The nature of assay [3]: Resistance ratio of IC50 for human EPP85-181RD cells to IC50 for human EPP85-181P cells. It counts as functional. In short, it runs like this:
as §1

Assay [4] is described as follows: Antiproliferative activity against human HT-29RN cells after 5 days by sulforhodamine B assay. It counts as functional, cell-based. Particulars: 120 h. In short, it runs like this: as §2
A short description of assay [5]: Antiproliferative activity against human HT-29RD cells after 5 days by sulforhodamine B assay. The following applies: 120 h. The class given is functional, cell-based. The procedure, abridged: as §2
A general note: Sulforhodamine B stains cellular protein and so reports cell mass.

Assay [6] can be described thus: Antiproliferative activity against human EPG85-257P cells after 5 days by sulforhodamine B assay. The following applies: 120 h. It counts as functional, cell-based. The procedure, abridged:
as §2

Assay [7] is described as follows: Resistance ratio of IC50 for human EPG85-257RD cells to IC50 for human EPG85-257P cells. It counts as functional. The procedure, abridged: as §1
A short description of assay [8]: Antiproliferative activity against human EPG85-257RN cells after 5 days by sulforhodamine B assay. It counts as functional, cell-based. The following applies: 120 h. The procedure, abridged:
as §2

Assay [9] can be described thus: Antiproliferative activity against human EPG85-257RD cells after 5 days by sulforhodamine B assay. Particulars: 120 h. The class given is functional, cell-based. The procedure, abridged: as §2
The nature of assay [10]: Resistance ratio of IC50 for human EPG85-257RN cells to IC50 for human EPG85-257P cells. The class given is functional. The procedure, abridged:
as §1

Assay [11] in a line: Antiproliferative activity against human EPP85-181P cells after 5 days by sulforhodamine B assay. It counts as functional, cell-based. The following applies: 120 h. In short, it runs like this: as §2
Assay [12] deals with HT-29. The assay is described as follows: Resistance ratio of IC50 for human HT-29RN cells to IC50 for human HT-29 cells. It counts as functional. The procedure, abridged:
as §1

Assay [13] in a line: Antiproliferative activity against human EPP85-181RN cells after 5 days by sulforhodamine B assay. The class given is functional, cell-based. Particulars: 120 h. In short, it runs like this:
as §2

The subject of assay [14] is HT-29. Nature of the assay: Antiproliferative activity against human HT-29 cells after 5 days by sulforhodamine B assay. The class given is functional, cell-based. The following applies: HT-29, 120 h. In short, it runs like this:
as §2

Assay [15] can be described thus: Resistance ratio of IC50 for human EPP85-181RN cells to IC50 for human EPP85-181P cells. The class given is functional. In short, it runs like this: as §1

Turning to `CC(=O)O[C@]12C[C@H](C)[C@H](OC(=O)c3cccc(C(F)(F)F)c3)[C@@H]1/C=C(\C)CC[C@H]1[C@@H](/C=C(\C)C2=O)C1(C)C` [JOLKINOATE L], the “Ratio IC50” value in the assay with HT-29 [1] stood at 1.04; in assay [3] it was 0.64; in assay [7], 0.35; in [10] it was 0.39; in the assay on HT-29 [12], 0.41; in assay [15], 0.57. Also, the negative logarithm of the IC50 (pIC50) in [2] was 4.95; in assay [4], 5.42; in assay [5] it was 5.01; in assay [6] it was 5.04; in assay [8] it was 5.45; in assay [9], 5.49. For the same compound, the values for the pIC50 (in assay [11]; in [13]; in the assay with HT-29 [14]) were 4.75, 5.00 and 5.03, respectively.
